ChEMBL document CHEMBL4665666, “Discovery and characterization of trypanocidal cysteine protease inhibitors from the 'malaria box'” (Eur J Med Chem, 2019)
The source made the active and inactive calls. No cut-off for these calls is given here.

Assays:
[1] = target: Rhodesain (Trypanosoma brucei rhodesiense) (UniProt Q95PM0); assay: Inhibition of recombinant Trypanosoma brucei rhodesain expressed in Pichia pastoris at 10 uM using Z-FR-AMC as substrate and measured at 12 sec interval for 5 mins without preincubation by fluorimetric analysis relative to control
In short: (§1)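 Recombinant rhodesain or cruzain (1 nM) in 0.1 M sodium acetate pH 5.5, 0.01% Triton X-100, 1 mM β-mercaptoethanol. Compound at a single concentration, either without or after 10 min enzyme pre-incubation. Z-FR-AMC 2.5 µM, read at 340/440 nm every 12 s for 5 min. Inhibition is relative to DMSO, with E-64 as positive control. Done in duplicate (primary screen) or triplicate.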

[2] = target: Cruzipain (Trypanosoma cruzi) (UniProt P25779); assay: Inhibition of recombinant Trypanosoma cruzi cruzain at 5 uM using Z-FR-AMC as substrate and measured at 12 sec interval for 5 mins without preincubation by fluorimetric analysis relative to control
In short: (§2)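 Recombinant rhodesain or cruzain (1 nM) in 0.1 M sodium acetate pH 5.5, 0.01% Triton X-100, 1 mM β-mercaptoethanol. Compound at a single concentration, either without or after 10 min enzyme pre-incubation. Inhibition is relative to DMSO, with E-64 as positive control. Done in duplicate (primary screen) or triplicate.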

[3] = target: Cruzipain (Trypanosoma cruzi) (UniProt P25779); assay: Inhibition of recombinant Trypanosoma cruzi cruzain at 20 uM using Z-FR-AMC as substrate preincubated for 10 mins followed by substrate addition and measured at 12 sec interval for 5 mins by fluorimetric analysis relative to control; conditions: time 15.0 min; in short: as §1
[4] = target: Cruzipain (Trypanosoma cruzi) (UniProt P25779); assay: Inhibition of recombinant Trypanosoma cruzi cruzain at 10 uM using Z-FR-AMC as substrate preincubated for 10 mins followed by substrate addition and measured at 12 sec interval for 5 mins by fluorimetric analysis relative to control; conditions: time 15.0 min; in short: as §1
[5] = target: Cruzipain (Trypanosoma cruzi) (UniProt P25779); assay: Inhibition of recombinant Trypanosoma cruzi cruzain at 10 uM using Z-FR-AMC as substrate and measured at 12 sec interval for 5 mins without preincubation by fluorimetric analysis relative to control; in short: as §1
[6] = target: Rhodesain (Trypanosoma brucei rhodesiense) (UniProt Q95PM0); assay: Inhibition of recombinant Trypanosoma brucei rhodesain expressed in Pichia pastoris at 20 uM using Z-FR-AMC as substrate and measured at 12 sec interval for 5 mins without preincubation by fluorimetric analysis relative to control
In short: (§3)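 Run with no pre-incubation or with 10 min enzyme-compound pre-incubation. Fluorescence read at 340/440 nm. Concentration was set by solubility under assay conditions. Inhibition is against DMSO, with E-64 as positive control; triplicate.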

[7] = target: Rhodesain (Trypanosoma brucei rhodesiense) (UniProt Q95PM0); assay: Inhibition of recombinant Trypanosoma brucei rhodesain expressed in Pichia pastoris at 20 uM using Z-FR-AMC as substrate preincubated for 10 mins followed by substrate addition and measured at 12 sec interval for 5 mins by fluorimetric analysis relative to control; conditions: time 15.0 min; in short: as §3
[8] = target: Cruzipain (Trypanosoma cruzi) (UniProt P25779); assay: Inhibition of recombinant Trypanosoma cruzi cruzain at 20 uM using Z-FR-AMC as substrate and measured at 12 sec interval for 5 mins without preincubation by fluorimetric analysis relative to control; in short: as §1
[9] = target: Rhodesain (Trypanosoma brucei rhodesiense) (UniProt Q95PM0); assay: Inhibition of recombinant Trypanosoma brucei rhodesain expressed in Pichia pastoris at 10 uM using Z-FR-AMC as substrate preincubated for 10 mins followed by substrate addition and measured at 12 sec interval for 5 mins by fluorimetric analysis relative to control; conditions: time 15.0 min; in short: as §1
[10] = tested on: Trypanosoma brucei rhodesiense; assay: Trypanocidal activity against Trypanosoma brucei rhodesiense STI B900 assessed as reduction in parasite viability; format: functional, organism-based
[11] = target: Rhodesain (Trypanosoma brucei rhodesiense) (UniProt Q95PM0); assay: Inhibition of recombinant Trypanosoma brucei rhodesain expressed in Pichia pastoris at 5 uM using Z-FR-AMC as substrate preincubated for 10 mins followed by substrate addition and measured at 12 sec interval for 5 mins by fluorimetric analysis relative to control; conditions: time 15.0 min; in short: as §2
[12] = target: Cruzipain (Trypanosoma cruzi) (UniProt P25779); assay: Inhibition of recombinant Trypanosoma cruzi cruzain at 5 uM using Z-FR-AMC as substrate preincubated for 10 mins followed by substrate addition and measured at 12 sec interval for 5 mins by fluorimetric analysis relative to control; conditions: time 15.0 min; in short: as §2
[13] = target: Rhodesain (Trypanosoma brucei rhodesiense) (UniProt Q95PM0); assay: Inhibition of recombinant Trypanosoma brucei rhodesain expressed in Pichia pastoris at 5 uM using Z-FR-AMC as substrate and measured at 12 sec interval for 5 mins without preincubation by fluorimetric analysis relative to control; in short: as §2
[14] = tested on: Trypanosoma brucei brucei; assay: Trypanocidal activity against Trypanosoma brucei brucei Squib 427 assessed as reduction in parasite viability; format: functional, organism-based
Trypanosoma cruzi [15] = assay: Trypanocidal activity against Trypanosoma cruzi Tulahuen C4 assessed as reduction in parasite viability; format: functional, organism-based
[16] = target: Cruzipain (Trypanosoma cruzi) (UniProt P25779); assay: Inhibition of recombinant Trypanosoma cruzi cruzain at 10 uM preincubated with enzyme for 5 mins followed by substrate addition in absence of BSA relative to control
In short: (§4)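 For BSA sensitivity, compound was held 5 min with BSA (2 mg/mL in 0.001% Triton X-100), then 5 min with 1 nM cruzain, before substrate was added and activity monitored. Parallel runs omitted BSA under otherwise identical conditions.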

[17] = target: Cruzipain (Trypanosoma cruzi) (UniProt P25779); assay: Inhibition of recombinant Trypanosoma cruzi cruzain at 10 uM preincubated for 10 mins in presence of 0.1% Triton X-100 relative to control
In short: (§5)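 To test detergent sensitivity, cruzain was pre-incubated 10 min at room temperature with compound with no Triton X-100, 0.01% or 0.1% Triton X-100. Cleavage of Z-FR-AMC was then followed at pH 5.5 in acetate buffer. Percent inhibition was compared across detergent levels.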

[18] = target: Cruzipain (Trypanosoma cruzi) (UniProt P25779); assay: Inhibition of recombinant Trypanosoma cruzi cruzain at 10 uM preincubated with BSA for 5 mins followed by incubation with enzyme for 5 mins followed by substrate addition relative to control; conditions: time 10.0 min; in short: as §4
Cruzipain [19] = target: T1, Cruzipain (Trypanosoma cruzi, UniProt P25779); assay: Inhibition of recombinant Trypanosoma cruzi cruzain using Z-FR-AMC as substrate and measured at 12 sec interval for 5 mins without preincubation by fluorimetric analysis
In short: (§6)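 Cruzain (recombinant, 1 nM) in 0.1 M sodium acetate pH 5.5 with 0.01% Triton X-100 and 1 mM β-mercaptoethanol; Z-FR-AMC 2.5 µM, read at 340/440 nm every 12 s for 5 min, with or without 10 min enzyme–compound pre-incubation. […] For mechanism and Ki, 0.3–20.0 µM substrate and five inhibitor levels were used, with Lineweaver-Burk plots.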

[20] = target: Cruzipain (Trypanosoma cruzi) (UniProt P25779); assay: Inhibition of recombinant Trypanosoma cruzi cruzain at 10 uM preincubated for 10 mins in absence of Triton X-100 relative to control; in short: as §5
[21] = target: Cruzipain (Trypanosoma cruzi) (UniProt P25779); assay: Inhibition of recombinant Trypanosoma cruzi cruzain at 10 uM preincubated for 10 mins in presence of 0.01% Triton X-100 relative to control; in short: as §5
Trypanosoma cruzi [22] = assay: Trypanocidal activity against Trypanosoma cruzi Y strain trypomastigotes infected in C57BL/6 mouse peritoneal macrophage assessed as reduction in number of trypomastigotes release at 50 uM and measured after day 3 to day 11 post-infection by Neubauer chamber method; format: functional, organism-based; conditions: time 11.0 day
In short: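 Thioglycolate-elicited peritoneal macrophages from female C57BL/6 mice, 2 × 10^5/well, infected 2 h at 37°C with Y strain trypomastigotes at 5:1 (parasite:cell) and washed. They were then held with compound (3.125–50 µM) or IFN-γ 100 ng/mL. Trypomastigotes released into the supernatant were counted in a Neubauer chamber at several days after infection. Three independent experiments, each in triplicate.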

[23] = target: Cruzipain (Trypanosoma cruzi) (UniProt P25779); assay: Inhibition of recombinant Trypanosoma cruzi cruzain at 100 uM preincubated for 10 mins in absence of Triton X-100 relative to control; in short: as §5
[24] = target: Cruzipain (Trypanosoma cruzi) (UniProt P25779); assay: Inhibition of recombinant Trypanosoma cruzi cruzain at 100 uM preincubated with BSA for 5 mins followed by incubation with enzyme for 5 mins followed by substrate addition relative to control; conditions: time 10.0 min; in short: as §4
Rhodesain = Rhodesain (Trypanosoma brucei rhodesiense, UniProt Q95PM0); assay: Inhibition of recombinant Trypanosoma brucei rhodesain expressed in Pichia pastoris using Z-FR-AMC as substrate preincubated for 10 mins followed by substrate addition and measured at 12 sec interval for 5 mins by fluorimetric analysis
In short: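 Rhodesain (1 nM) with Z-FR-AMC (2.5 µM) in 0.1 M sodium acetate pH 5.5, 0.01% Triton X-100, 1 mM β-mercaptoethanol, with or without 10 min enzyme-compound pre-incubation. Fluorescence read at 340/440 nm. IC50 by four-parameter nonlinear regression from at least six concentrations in triplicate, with at least two independent runs. Mean ± SEM reported.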

[25] = target: Cruzipain (Trypanosoma cruzi) (UniProt P25779); assay: Inhibition of recombinant Trypanosoma cruzi cruzain at 100 uM preincubated for 10 mins in presence of 0.1% Triton X-100 relative to control; in short: as §5
Cruzipain [26] = target: T1, Cruzipain; assay: Inhibition of recombinant Trypanosoma cruzi cruzain using Z-FR-AMC as substrate preincubated for 10 mins followed by substrate addition and measured at 12 sec interval for 5 mins by fluorimetric analysis; in short: as §6
[27] = target: Cruzipain (Trypanosoma cruzi) (UniProt P25779); assay: Inhibition of recombinant Trypanosoma cruzi cruzain at 100 uM preincubated with enzyme for 5 mins followed by substrate addition in absence of BSA relative to control; in short: as §4
[28] = target: Cruzipain (Trypanosoma cruzi) (UniProt P25779); assay: Inhibition of recombinant Trypanosoma cruzi cruzain at 100 uM preincubated for 10 mins in presence of 0.01% Triton X-100 relative to control; in short: as §5
[29] = target: Rhodesain (Trypanosoma brucei rhodesiense) (UniProt Q95PM0); assay: Inhibition of recombinant Trypanosoma brucei rhodesain expressed in Pichia pastoris at 100 uM using Z-FR-AMC as substrate and measured at 12 sec interval for 5 mins without preincubation by fluorimetric analysis relative to control; in short: as §3
[30] = target: Rhodesain (Trypanosoma brucei rhodesiense) (UniProt Q95PM0); assay: Inhibition of recombinant Trypanosoma brucei rhodesain expressed in Pichia pastoris at 100 uM using Z-FR-AMC as substrate preincubated for 10 mins followed by substrate addition and measured at 12 sec interval for 5 mins by fluorimetric analysis relative to control; conditions: time 15.0 min; in short: as §3
[31] = target: Cruzipain (Trypanosoma cruzi) (UniProt P25779); assay: Inhibition of recombinant Trypanosoma cruzi cruzain at 100 uM using Z-FR-AMC as substrate preincubated for 10 mins followed by substrate addition and measured at 12 sec interval for 5 mins by fluorimetric analysis relative to control; conditions: time 15.0 min; in short: as §1
[32] = target: Cruzipain (Trypanosoma cruzi) (UniProt P25779); assay: Inhibition of recombinant Trypanosoma cruzi cruzain at 100 uM using Z-FR-AMC as substrate and measured at 12 sec interval for 5 mins without preincubation by fluorimetric analysis relative to control; in short: as §1

Rhodesain (Trypanosoma brucei rhodesiense), sequence (Q95PM0 1-450): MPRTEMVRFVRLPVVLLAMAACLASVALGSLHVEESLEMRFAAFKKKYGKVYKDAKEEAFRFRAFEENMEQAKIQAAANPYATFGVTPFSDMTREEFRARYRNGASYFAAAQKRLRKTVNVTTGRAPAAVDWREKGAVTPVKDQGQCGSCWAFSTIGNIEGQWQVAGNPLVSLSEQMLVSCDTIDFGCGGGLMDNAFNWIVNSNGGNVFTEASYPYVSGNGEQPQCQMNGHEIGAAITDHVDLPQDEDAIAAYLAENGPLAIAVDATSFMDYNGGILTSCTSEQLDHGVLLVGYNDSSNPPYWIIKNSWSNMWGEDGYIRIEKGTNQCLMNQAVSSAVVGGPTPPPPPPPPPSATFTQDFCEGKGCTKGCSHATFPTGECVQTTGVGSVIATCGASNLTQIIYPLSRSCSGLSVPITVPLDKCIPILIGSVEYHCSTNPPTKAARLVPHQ
Cruzipain (Trypanosoma cruzi), sequence (P25779 123-467 limits assumed): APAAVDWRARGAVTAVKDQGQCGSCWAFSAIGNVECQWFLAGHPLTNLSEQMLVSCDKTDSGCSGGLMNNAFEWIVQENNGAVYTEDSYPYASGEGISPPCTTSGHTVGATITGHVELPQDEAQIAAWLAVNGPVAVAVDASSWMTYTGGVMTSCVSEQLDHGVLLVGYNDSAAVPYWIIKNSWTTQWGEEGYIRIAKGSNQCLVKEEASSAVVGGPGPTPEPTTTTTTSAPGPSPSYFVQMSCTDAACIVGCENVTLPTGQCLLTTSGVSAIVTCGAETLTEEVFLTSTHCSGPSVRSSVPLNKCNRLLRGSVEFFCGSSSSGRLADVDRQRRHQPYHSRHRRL
T1 sequence (P25779 whole entry): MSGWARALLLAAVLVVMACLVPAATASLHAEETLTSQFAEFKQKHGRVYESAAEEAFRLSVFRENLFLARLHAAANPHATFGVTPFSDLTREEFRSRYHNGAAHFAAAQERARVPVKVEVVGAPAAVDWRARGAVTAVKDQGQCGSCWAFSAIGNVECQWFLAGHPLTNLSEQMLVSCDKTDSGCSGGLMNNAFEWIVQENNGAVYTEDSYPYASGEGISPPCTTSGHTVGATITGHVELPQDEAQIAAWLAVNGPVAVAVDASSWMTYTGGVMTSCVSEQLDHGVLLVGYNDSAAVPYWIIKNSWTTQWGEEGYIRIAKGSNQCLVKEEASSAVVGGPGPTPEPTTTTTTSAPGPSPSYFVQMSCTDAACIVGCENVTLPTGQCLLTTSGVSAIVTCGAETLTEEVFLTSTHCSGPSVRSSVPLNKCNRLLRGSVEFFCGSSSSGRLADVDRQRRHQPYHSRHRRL
Rhodesain, sequence (Q95PM0 whole entry): as the sequence (Q95PM0 1-450) above

SMILES | inhibition [1] [%] | inhibition [2] [%] | inhibition [3] [%] | inhibition [4] [%] | inhibition [5] [%] | inhibition [6] [%] | inhibition [7] [%] | inhibition [8] [%] | inhibition [9] [%] | IC50 [10] [µM] | inhibition [11] [%] | inhibition [12] [%] | inhibition [13] [%] | IC50 [14] [µM] | IC50 (Trypanosoma cruzi [15]) [µM] | inhibition [16] [%] | inhibition [17] [%] | inhibition [18] [%] | inhibition [20] [%] | inhibition [21] [%] | further results
Cc1nc2ccccc2c(O)c1CC=C(Cl)Cl | 5 | 61.5 | 7 | 11 | 4 | 4 | 3 | 3 | 2 | 32 | 77.1 | 99.1 | 43.4 | 32 |  |  |  |  |  |  | 
CCOc1cccc(C(=O)Nc2ccc(-c3nc4ccccc4[nH]3)cc2)c1 | 46 | 88.1 |  | 100 | 89 |  |  |  | 100 | 32 | 75.6 | 72.7 | 53.7 | 32 | 32 | 97.9 | 34.6 | 16 | 100 | 100 | IC50 (Cruzipain [19]): 2.6 µM
c1ccc(-c2ccc(-c3nc4ccccc4[nH]3)cc2)cc1 | 14 | 77 |  | 38 | 33 |  |  |  | 52 | 32 | 52.9 | 87.1 | 42.2 | 32 | 32 | 41.3 | 7.3 | 29 | 100 | 38.4 | 
COCCNC(=O)c1ccc(OC2CCN(Cc3ccc(F)c(F)c3)CC2)c(Cl)c1 | 14 | 42 |  | 66 | 18 |  |  |  | 81 |  | 83.8 | 74.5 | 42.1 | 32 | 32 |  |  |  |  |  | Activity (Trypanosoma cruzi [22]): Active; inhibition [23]: 98.3%; inhibition [24]: 64.7%; IC50 (Rhodesain): 9 µM; inhibition [25]: 78.6%; IC50 (Cruzipain [26]): 5 µM; inhibition [27]: 79.9%; inhibition [28]: 68.2%; inhibition [29]: 63%; inhibition [30]: 75%; inhibition [31]: 78%; inhibition [32]: 29%
COCCNCC(O)Cn1c2ccc(Cl)cc2c2cc(Cl)ccc21 (stereo unspecified) | 14 | 18.4 |  | 28 | 14 |  |  |  | 3 | 0.4 | 62.4 | 42.1 | 33.6 | 0.7 |  |  |  |  |  |  | inhibition [23]: 100%; inhibition [24]: 61.3%; inhibition [25]: 47.3%; inhibition [27]: 87.9%; inhibition [28]: 25.5%; inhibition [29]: 38%; inhibition [30]: 48%; inhibition [31]: 67%; inhibition [32]: 50%
CCOc1ccc(/C=C/c2nc(=O)c3ccccc3o2)cc1 | 8 | 30.1 | 10 | 3 | 10 | 14 | 0 | 15 | 0 |  | 67 | 88.6 | 32.7 | 32 |  |  |  |  |  |  | 
